Measurements as given in publication PMC8591627 (ACS infectious diseases, 2021).
≈ marks a conversion by molar mass, not a printed value. Where “and” joins values, the source holds several entries; their conditions need not be identical. Equal entries are not always repeated.

What was measured:
[1] = test system: LAC pEPSA5_azoR; assay: MIC; type: cell-based, Staphylococcus aureus; conditions: cultured with 1% xylose
Method in brief: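 pEPSA vector strains were cultured with 1% xylose for induction. Overnight Mueller-Hinton cultures (37 °C, 200 rpm) were diluted 1/1000 into serial dilutions of test compound in Mueller-Hinton broth in 96-well plates. Plates were incubated statically at 37 °C for 18 h. Values are representative of three independent experiments.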

[2] = test system: Vero cells; type: cell-based; conditions: 72 h
[3] = test system: MRSA strain LAC; assay: Selection of spontaneous resistant mutants, frequency; type: cell-based, Staphylococcus aureus; conditions: 8x MIC, 3 d incubation
[4] = test system: LAC pEPSA5_yceI; assay: MIC; type: cell-based, Staphylococcus aureus; conditions: for MIC: LAC pEPSA5_yceI
Method in brief: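 LAC strains carried empty pEPSA5 or pEPSA5_yceI (yceI under a xylose-inducible promoter). They were grown overnight with or without xylose induction; for the azoR overexpression set, pEPSA strains were cultured with 1% xylose. The 1/1000 inoculum went into Mueller-Hinton broth with serial compound dilutions, incubated statically at 37 °C for 18 h. Values represent three independent experiments.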

[5] = test system: LAC yceI::Tn pCM28_azoR; assay: MIC; type: cell-based, Staphylococcus aureus
Method in brief: (§1)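 Overnight cultures were grown in 5 mL Mueller-Hinton at 37 °C with shaking at 200 rpm. They were diluted 1/1000 into 96-well plates holding serial dilutions of test compound in Mueller-Hinton broth. Plates were sealed against drying and incubated statically at 37 °C for 18 h before reading. All strains are isogenic and in the LAC background.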

[6] = test system: MRSA ATCC 43300; assay: MIC, drug susceptibility assay; type: cell-based, Staphylococcus aureus; conditions: 18 h, 37 °C, visual inspection
[7] = test system: LAC azoR::Tn; assay: MIC; type: cell-based, Staphylococcus aureus; conditions: genotype azoR::Tn, LAC background
Method in brief: as §1

[8] = test system: S. aureus (ATCC 43300); assay: Nitric oxide release assay, Griess reagent; type: cell-based, Staphylococcus aureus; conditions: 100 μM, over 48 h; positive control DEA-NONOate
Method in brief: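 ATCC 43300 was grown in Mueller-Hinton medium to OD600 0.4 and split three ways: untreated, 100 μM test compound, or 100 μM DEA-NONOate. At 24 and 48 h, samples were centrifuged and supernatants were mixed with fresh Griess reagent for 30 min at room temperature. Absorbance at 548 nm was converted to nitrite against sodium nitrite standards (50–0.78 μM, 2-fold) made in medium.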

[9] = test system: S. aureus (ATCC 43300); assay: Membrane depolarization assay; type: cell-based, Staphylococcus aureus; conditions: 4.5x MIC, 10 min; positive control sodium deoxycholate
Method in brief: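 ATCC 43300 was grown from a single colony in Mueller-Hinton to OD600 0.5, then loaded with DiBAC4 (final 20 μg/mL) for 5 min. Bacteria plus dye received test compound at 4.5x MIC; controls were no addition (negative) and 0.05% w/v sodium deoxycholate (positive). Fluorescence (ex 490/em 510 nm) was read every 5 s for 10 min, in triplicate.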

[10] = test system: LAC yceI::Tn azoR1 pCM28_azoR; assay: MIC; type: cell-based, Staphylococcus aureus
Method in brief: as §1

[11] = test system: LAC yceI::Tn azoR1 pCM28; assay: MIC; type: cell-based, Staphylococcus aureus
Method in brief: as §1

[12] = test system: LAC yceI::Tn azoR2; assay: MIC; type: cell-based, Staphylococcus aureus
Method in brief: as §1

[13] = test system: LAC yceI::Tn azoR3; assay: MIC; type: cell-based, Staphylococcus aureus
[14] = test system: MSSA ATCC 25923; assay: MIC, drug susceptibility assay; type: cell-based, Staphylococcus aureus; conditions: 18 h, 37 °C, visual inspection

## O=C(Nc1cc(Cl)cc2cccnc12)c1ccc([N+](=O)[O-])s1 [JSF-3151]
[1]
  MIC: 0.39 µg/mL (≈ 1.17 µM)
[2]
  Vero cell CC50: > 50 µg/mL
[2]; read-out: Vero cell CC50
  CC50: > 150 µM
[3]
  frequency of resistant mutants: 6 x 10^−8
[4]; growth with xylose +
  MIC: >50 µg/mL
[4]; growth with xylose −
  MIC: 3.1 µg/mL (≈ 9.29 µM)
[4]; overnight induction with xylose
  resistance versus strain carrying empty vector pEPSA5: > 64 fold
[5]
  MIC: 0.78 µg/mL (≈ 2.34 µM)
[6]
  MRSA ATCC 43300 MIC: 4.0 μg/mL and 12 μM
[6]; listed as Z296972134 (3151)
  MRSA ATCC 43300 MIC: 4.0 μg/mL and 12 μM
[7]
  MIC: 50 µg/mL (≈ 150 µM)
[8]
  NO• production as nitrite in supernatant (Griess reagent): neither DAF-FM (over 2 h) nor the Griess reagent (over 48 h) evidenced NO• production
[9]
  membrane depolarization (DiBAC4 fluorescence): failed to compromise the cell membrane
[10]
  MIC: 3.1 µg/mL (≈ 9.29 µM)
[11]
  MIC: >50 µg/mL
[12]; azoR2 (Trp60stop)
  MIC shift versus yceI::Tn parental strain: 32 fold
[12]; genotype yceI::Tn azoR2
  MIC: 25 µg/mL (≈ 74.9 µM)
[13]; azoR3 (Thr121Ile)
  MIC shift versus yceI::Tn parental strain: 64 fold
[13]; genotype yceI::Tn azoR3
  MIC: >50 µg/mL
[14]
  MSSA ATCC 25923 MIC: 1.6 μg/mL and 4.8 μM
[14]; listed as Z296972134 (3151)
  MSSA ATCC 25923 MIC: 1.6 μg/mL and 4.8 μM
